Assay outcomes as filed in PubChem BioAssay.
Shown are actives, neighbours in structure and some others; about 3.4% of the full set was active somewhere.
MEKK2wt PB1 HTS = modulators of MEK5 binding to wildtype MEKK2, primary screen, biochemical, multiplex bead flow cytometry, Alexa488-MEK5 | hit rate 1.1% among 290,000 | binding response (% of control), % at 10 µM | Alexa488-MEK5 binding to MEKK2 WT; actives lie on both sides | Mitogen-activated protein kinase kinase kinase 2 (Homo sapiens), Q9Y2U5; in the data active means binding response below about 67% or above about 130%
MEKK2mut PB1 HTS = MEK5 binding signal on mutant MEKK2 PB1, primary screen, biochemical, multiplex bead flow cytometry, Alexa488-MEK5. AID 1530, 2009. hit rate 0.35% among 290,000. percent response, % at 10 µM. Alexa488-MEK5 binding to MEKK2 mutant; in the data active means percent response above about 24%, passing the limit was not always enough
VIM-2 inh = VIM-2 metallo-beta-lactamase inhibitors, primary screen, biochemical, epi-absorbance readout, Pseudomonas aeruginosa enzyme | hit rate 0.89% among 290,000 | inhibition, % at 5.6 µM | purified VIM-2, nitrocefin hydrolysis, epi-absorbance fluorescence;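 active means inhibition above the mean of all tested compounds plus 3 SD, cutoff set per screening run, cut at about 7.5% in these data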;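 further: red hydrolysis product quenches plate fluorescence so inhibitors raise well fluorescence; 0% = enzyme with DMSO and 100% = DMSO without enzyme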
IMP-1 inh = IMP-1 metallo-beta-lactamase inhibitors, primary screen, biochemical, epi-absorbance readout, Pseudomonas aeruginosa enzyme; metallo-beta-lactamase IMP-1 (Pseudomonas aeruginosa); purified IMP-1, nitrocefin hydrolysis, epi-absorbance fluorescence; inhibition, % at 5.6 µM; hit rate 0.45% among 290,000;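 active means inhibition above the mean plus 3 SD of all compounds in the same screening run, cut at about 4.5% in these data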;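 further: 0% = IMP-1 with DMSO and 100% = DMSO wells lacking enzyme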
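Assay system: purified IMP-1; Quantity: IMP-1 0.2 nM before substrate addition; Medium: HEPES buffer pH 7.1 with ZnSO4 and Brij 35; Incubation: 15 min enzyme–compound preincubation, then 25 min nitrocefin reaction, 25 °C; Signal: fluorescence quenching readout, ex 480/em 530 nm; Controls: DMSO with and without IMP-1; Repeats: singlicate testing.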
MEKK3 PB1 HTS = modulators of MEKK3-MEK5 PB1 binding, primary screen, biochemical, wildtype MEKK3, multiplex bead flow cytometry, Alexa488-MEK5; binding response (% of control), % at 10 µM; hit rate 1.4% among 290,000; bead-based flow cytometry, Alexa488-MEK5 binding to MEKK3; actives lie on both sides; 0 = blocked by unlabeled MEK5, 100 = vehicle; AID 1529, 2009;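 active means binding response more than 3 SD above or below the average of its plate-row segment, actives on both sides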;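 further: Alexa488 bead fluorescence after subtracting the streptavidin-only scavenger bead signal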
Target sequence (Q99759 whole entry, looked up): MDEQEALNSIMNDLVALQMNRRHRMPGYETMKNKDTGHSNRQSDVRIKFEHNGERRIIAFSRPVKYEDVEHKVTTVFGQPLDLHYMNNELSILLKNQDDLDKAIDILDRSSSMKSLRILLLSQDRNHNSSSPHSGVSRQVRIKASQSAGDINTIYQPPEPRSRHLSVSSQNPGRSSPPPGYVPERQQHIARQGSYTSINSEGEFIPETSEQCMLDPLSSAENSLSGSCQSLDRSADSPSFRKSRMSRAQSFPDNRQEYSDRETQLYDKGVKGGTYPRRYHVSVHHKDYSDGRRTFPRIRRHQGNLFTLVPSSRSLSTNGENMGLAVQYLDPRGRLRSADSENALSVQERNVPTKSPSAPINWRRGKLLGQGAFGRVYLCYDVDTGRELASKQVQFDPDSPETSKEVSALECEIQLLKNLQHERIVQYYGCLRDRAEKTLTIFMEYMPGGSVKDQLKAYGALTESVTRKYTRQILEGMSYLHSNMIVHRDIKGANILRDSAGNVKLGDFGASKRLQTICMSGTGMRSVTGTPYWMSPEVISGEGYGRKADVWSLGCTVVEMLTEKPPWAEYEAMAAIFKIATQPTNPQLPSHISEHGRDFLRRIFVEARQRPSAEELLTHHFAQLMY
MEKK2wt confirm = modulators of MEK5 binding to wildtype MEKK2, confirmation, biochemical, single concentration, multiplex bead flow cytometry; shares compounds with MEKK3 PB1 HTS; hit rate 2.4% among 5,900; AID 1892, 2009; Alexa488-MEK5 binding to MEKK2 WT; actives lie on both sides; binding response (% of control), % at 10 µM; in the data active means binding response below about 16% or above about 210%; inactive means in between
MEKK2mut confirm = mutant MEKK2 PB1-MEK5 binding signal retest – biochemical, single concentration, multiplex bead flow cytometry, confirmation | hit rate 2% among 5,900 | shares compounds with MEKK3 PB1 HTS | percent response, % at 10 µM | Alexa488-MEK5 binding to MEKK2 mutant; in the data active means percent response mostly above about 71%, no sharp cut-off; inactive means mostly below about 38%;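 further: higher means compound restores mutant binding toward wildtype level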
MEKK3-MEK5 inh = MEKK3 wild-type PB1 binding to MEK5, inhibitors, confirmation, biochemical, bead multiplex flow cytometry, single concentration, wildtype; shares compounds with MEKK3 PB1 HTS; hit rate 1.8% among 5,900; AID 1894, 2009; Alexa488-MEK5 binding to MEKK3; active compounds read low; binding response (% of control), % at 10 µM;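 active means binding response below 72% of control, or above a set upper limit, though filed actives all read lower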;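 further: 100% = DMSO only wells and 0% = binding blocked by excess unlabeled MEK5; lower values mean stronger disruption of MEK5 binding to MEKK3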
* marks the source's active call; other numbers are inactive results; nt = not tested or not shown; [ ] = dose if it differs, or a comment.

SMILES	MEKK2wt PB1 HTS	MEKK2mut PB1 HTS	VIM-2 inh	IMP-1 inh	MEKK3 PB1 HTS	MEKK2wt confirm	MEKK2mut confirm	MEKK3-MEK5 inh
S=c1[nH]nc(-c2ccc3ccccc3n2)n1-c1ccccc1	107	15	2	-3	104	nt	nt	nt
CCn1cc(Br)c(C(=O)Nc2cccc(Cl)c2)n1	-5.0*[inhibitor]	-39	1	2	0.0*[inhibitor]	97	-5	95
O=C(Nc1ncc(Cc2ccccc2Cl)s1)c1ccc([N+](=O)[O-])cc1	112	1	-1	-3	116	nt	nt	nt
CC(=O)Nc1ccc(Nc2cc(N3CCOCC3)c3nonc3c2[N+](=O)[O-])cc1	49	-17	3	0	45*[inhibitor]	101	-1	103
CCOc1cc(CNCc2ccncc2)cc(Br)c1OCc1ccc(F)cc1	142*	22	-4	-3	108	128	22	112
CCc1cc2ccc(C)cc2nc1SCC(=O)Nc1cc(C)on1	91	-10	-2	-1	90	nt	nt	nt
COCCCNC(=O)c1sc2ncn(CC(=O)Nc3ccc(C)c(Cl)c3)c(=O)c2c1C	102	1	-1	-3	104	nt	nt	nt
COc1ccc(/C=C(/NC(=O)c2ccccc2)C(=O)N/N=C/c2sccc2C)cc1	105	1	-3	-4	133*	94	-6	98
CN(C)CCN(C(=O)c1cccc2ccccc12)c1nc2cc3c(cc2s1)OCO3	137*	23	-1	1	111	137	21	103
CCOC(=O)C1CCN(C(=O)c2c(-c3c(F)cccc3Cl)noc2C)CC1	115	8	1	3	127*	100	-6	101
Cc1ccc(Cn2c(=N)n(CC(=O)c3ccc([N+](=O)[O-])cc3)c3ccccc32)cc1	153*	60*	-1	-2	111	167	38	110
COc1ccc(CNCc2cn(-c3cccc(F)c3)nc2-c2ccc(C)o2)cc1	168*	26	-1	-2	101	172	31	109
COC(=O)c1cc(OC)c(OC)cc1NC(=S)N1CCN(c2ccccc2)CC1	2.0*[inhibitor]	-21	-2	-4	1.0*[inhibitor]	102	-2	103
O=S(=O)(Nc1ccc(Cc2ccncc2)cc1)c1ccc(Cl)cc1	82	-16	-4	-2	83	nt	nt	nt
Cc1ccccc1CNC(=O)CN(c1ccccc1Cl)S(C)(=O)=O	109	11	-1	-4	110	nt	nt	nt
COc1ccc(Oc2nc(C)nc3c2oc2ccccc23)cc1	109	3	2	-5	116	nt	nt	nt
O=C(CCc1ccccc1)Nc1ccc2c(c1)C(=O)OC2	102	7	-2	-3	102	nt	nt	nt
CCN(CC)c1ccc(/C=N/NC(=O)c2cnccn2)cc1	98	-1	-3	-1	96	nt	nt	nt
COc1ccc(N2C(=O)/C(=C/c3cccs3)NC2=S)cc1	104	0	-2	-2	141*	105	2	105
CC1(C)C(=O)C2(CCCCC2)C(=O)OC1c1cccn1-c1ccc([N+](=O)[O-])cc1 (configuration not stated)	107	0	0	-1	133*	103	3	101
CCN(CC)CCOC(=O)c1ccc(N/C=C(/C#N)c2nc(-c3ccc(OC)c(OC)c3)cs2)cc1	94	-1	3	2	29*[inhibitor]	53	-45	15*
Cc1cccc(C)c1OCC(=O)N=Nc1c(O)[nH]c2ccc(Br)cc12	nt	nt	-2	-1	nt	nt	nt	nt
Cc1cc(=O)n2nc(N3CCCC(C(=O)NCc4ccc(F)cc4)C3)sc2n1 (configuration not stated)	96	3	-3	-1	96	nt	nt	nt
CCC1CCc2c([nH]c3ccccc3c2=O)O1 (configuration not stated)	110	2	-2	-2	147*	99	5	103
Cc1ccc(SCc2ccc(C(=O)NCc3ccncc3)cc2)cc1	85	-6	-1	-2	82*[inhibitor]	101	-2	100
SMILES	MEKK2wt PB1 HTS	MEKK2mut PB1 HTS	VIM-2 inh	IMP-1 inh	MEKK3 PB1 HTS	MEKK2wt confirm	MEKK2mut confirm	MEKK3-MEK5 inh
CN(C)CCNc1ncnc2c1sc1nc(N3CCCC3)c3c(c12)CC(C)(C)OC3	118	1	4	-2	101	nt	nt	nt
CCOc1ccc(C2NCCc3cc(OC)c(OC)cc32)cc1OC (configuration not stated)	104	1	-2	-3	103	nt	nt	nt
C[C@]12CCC3C(CC[C@H]4CC(O)CC[C@]34C)C1CC/C2=N/NC(=O)c1ccncc1 (some centres not stated)	103	4	-2	-1	107	nt	nt	nt
COc1cc(Br)c(-c2sc(Nc3ccccc3)n[n+]2-c2ccc(F)cc2)cc1OC	133	34*	-4	-4	104	149	32	103
CNC(=O)/C(C#N)=C\c1cc(C)n(-c2ccc(N3CCOCC3)cc2)c1C	88	-12	-1	-1	89	nt	nt	nt
S=c1[nH]nc(-c2ccco2)n1-c1ccc(Cl)cc1	96	-8	2	-3	95	nt	nt	nt
CC1C(=O)C(C)C(c2cccs2)NC1c1cccs1 (configuration not stated)	124	8	-3	-2	127*	130	11	104
Cc1ccc(CNc2ccc3nnc(-c4ccccc4)n3n2)cc1	102	-3	-4	-3	108	nt	nt	nt
CCCNC(=O)Cn1nc([N+](=O)[O-])c([N+](=O)[O-])c1C	58*[inhibitor]	-3	0	0	60*[inhibitor]	102	0	103
Cc1ccc(OCC(=O)Nc2ccc(S(=O)(=O)Nc3ccccn3)cc2)c(C)c1	100	0	-2	-4	116	nt	nt	nt
Cc1ncsc1C(=O)N1N=C2/C(=C/c3ccccc3)CCCC2C1c1ccccc1 (configuration not stated)	nt	nt	-1	-2	nt	nt	nt	nt
